The labels stand for the following.
B1: tRNA (parent)
chain: GUUCCGUUGGCGUAAUGGUAACGCGUCUCCCUCCUAAGGAGAAGACUGCGGGUUCGAGUCCCGUACGGAACG

Fewer inactive variants are shown than the library holds. A value given as a limit tells only on which side of the number the result lay.

The variants in the series derive from B1. As to the kind of experiment: yeast fitness relative to wild type (ratio to wild type); higher = fitter; tRNA-Arg(CCU), competitive growth, 37 C, YPD. The method in brief:
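The tRNA-Arg(CCU) gene variants were made by chemical synthesis with a 3% per-site mutation rate at 69 sites and inserted at the native genomic locus of Saccharomyces cerevisiae. After pooling, the strains were competed in YPD at 37°C for 24 hours in six parallel replicates. Gene amplicons from the start population and each end population were read by 100-nucleotide paired-end sequencing, and Darwinian fitness relative to wild type was taken from genotype frequency changes. Genotypes needed ≥ 100 starting reads, and estimates < 0.5 were set to 0.5.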
As for GUUCCGUUGGCGUAAUGGUAACGCAUCUCCCUCCUAAGGAGAAGAGUGCGGGUUCGAGUCCCGUUCGGAACG, the yeast fitness was 0.788. Under GUUCCGUUGGCGUAAUGGUAACGCGUCUCCCUCCUGAGGAGAAGACUGCGGGUUCGAGUCCCGUACCGAACG stands 0.759; under GUUCCGUUGGCGCAAUGGUAAGGCGUCUCCCUCCUAAGGAGAAGACUGCGGGUUCGAGUCCCGUACGCAACG, 0.542. Under GUUCCGUUGGCGUAAUGGUACCGCGUCUCCCUCCUAAGGAGAACACUGCGGGUUCGAGUCCCGUACGGAACG stands 0.627.

As to GUUCCGUUGGCGUAAUGGUAACGCGUCUCCCUCCUAAGGAGAAGACUGCGGGUUCGUGUCCCGUUCGGAACG, the yeast fitness stood at 0.618.

For GUUCCGUUGGCGUGCUGGUAACGGGUCUCCCUCCUAAGGAGAAGGCUGCGGGUUCGAGUCCCGUACGGAACG, the yeast fitness is at most 0.5. To GUUCCGUUGGCGUAAUCGUAACGCGUCUCCCUCCUAAGGAGAAGACUGCGGGUUUGAGUCCCGUACGGAACG belongs 0.598. For GUUCCGUUGGCGUAAUCGUAACGCGUCUCCCUCCUAAGGAGAAGACUGCGGGUUAGAGUCCCGUACGGAACG, the yeast fitness was at most 0.5. Under GUUCCGUUGGCGUAAGGGUAACGCGUCUCCGUCCUAAGGAGAAGACUGCGGGUUCGAGUCACGUAUGGAACG stands at most 0.5; under GUUCCGUUGGCGUAAUGGUAACGGGUCUACCUCCUAAGGAGAUGACUGCGGGUUCGAGUCCCGUACGCAACG, 0.561; under GUUUCGUUGGCGUAAUGGUACCGCGUCUCCCUCCUAAGGAGAAGACUGCGGGUUCGAGUCCCGUACUGAACG, at most 0.5. Consider GUUCCGUUGGCGUAAUGGUACCGCGUCUCCCUCCUAAGGAGAACACUGCAGGUUCGGGUCCCGUACGCAACG, for which the yeast fitness is at most 0.5. GUUCCCUUGGCGUAAUGGUAACGCGUCUCCCUCCAAAGGUCAAGACUGAGGGUUCGAGUCCCGUACGGAACG: the yeast fitness was at most 0.5. Under GUACGGUUGGCGUAAUGGUAACGCGUCUGCCUCCUCAGGAGAAGACUGCGGGGUCGAGUCCCGUACGGAACG stands at most 0.5; under GUUCCGUUGGCGUAAUGGUAACGCGUCUCCCUCCUAAGGAGAAGCCUGCGGGUUCGCGUCCCGUACGGAACG, 0.573; under GUUCCGUUGGCGUAAUGGUAACGUGUAUCUCUCCUAAGGAGAAGACUGCGGGUUCGAGUCCCGUACGCAACG, at most 0.5. To GUUCCGUUCGCGUAAUGCUAACGCGUCUCCCUCCUAAGGAGAAGACUGGGGGUUCGAGUCCCAUUCGGAACG belongs at most 0.5. Under GUUCCGUUGGCGUAAUGGUACCGCGUUUCCCUCCUAAGGAGAAGACAGCGGGUUCGAGUCCCGUACGGAACG stands 0.545.

Consider GUUCCGUUGAGGUAAUGGUAACGCGUCUCCCUCCUAAGGACAAGUCUGCGGGUUCGAGUCCCGUACGGAACG, for which the yeast fitness was at most 0.5. To GUUCGGUUGGCGUAAUGGUAACGCGUCUUCGUCCUAAGGAGAACACUGCGGGUUCGAGUCCCGUACGGAACG belongs 0.556.

On to GUUCCGUAGGUGUAAUGGUCACGCGUCUCCCUCCUAAGGAGAAGACUGCGGGUUCGAGUCCCGUACGGAACG, for which the yeast fitness is at most 0.5. For GUUCAGUUGGCGAAAUGGUAACGCGUCUCCCUCCAAAGGAGAAGACUGCGGGUUCGAGCCCCGUACGGAUCG, the yeast fitness was 0.58.

Turning to GUUCCGUUGGAGUAAUGGUAACGCGUGUCCUUCCUAAGGAGAAGACUGCGGGUUCGAGUCCCGUACGAAACG, the yeast fitness is at most 0.5. To GUUCCGUUGGCGUAAUGGUAAGGCGUCUCACUCCUAAGGAGAAGACUGCGGGUUCGAGUCCCGUAAGGAACG belongs at most 0.5; to GUUCCGUUCGCGGAAUGGUAACGCGUCUCCCUCCUAACGAGAAGGCUGCGGGUUCGAGUCCGGUACGGAACG, at most 0.5. Turning to GUUCCGUUGGCGUAAUGGUAACGCGUCUCCCUUUUAAAGAGAAGACUGCGAGUUAGAGUCCCGUUCGGAACG, the yeast fitness was 0.566. To GUUCCGUUGGCGUAAUGGUACCGCGUCACCCUCCUAAGGAGAAGACUGCAGGUUCGAGUCCCGUACGGAACG belongs at most 0.5. For the variant GUUCCGUUGGUGUAAUGGUAACGCGCCUCCCUCCUAAGGAGAAGACAGCAGGUUCGAGUCCCGUACGGACCG, the yeast fitness is at most 0.5.

Turning to GUUCCGUUGGUGUAAUGGUAACGCGGCUCACUCCUAAGGAGACGACUGCGGGCUCGAGUCCCGUAUGGACCG, the yeast fitness is at most 0.5. To GUUCCGUUGGCGUAAUGGUAACGCAUCUCCCUCCUAAGGACAAGACUGCGGGUUCGAAUCCCGUACGGAACG belongs 0.975. To GUUCCGUUGGCGUUAUGGUAACGCGUCUCCCUCCUGAGGAGAAGACUGCGGGAUCGAGUCCCGUACGGAACG belongs at most 0.5; to GGACCGUUGGCGUAAUGGUAACGCGUCUCCCUCCUAAGGAGAAGACUGCGGGUUCGAGUCCCGUACGGAACG, 0.736. To GUUGCGUUGGCGUAAUGGUACCCCGUCUCCCUCCUUAGGAGAAGACUGCGGGUUCGAGUCCCGUACGGAACG belongs 0.635; to GUUCCGUUGGCGUAAUGGUAACGCAUCUCCCUCCUAAGGAGAAGACUGCGGGUUCGAGUUCCGUACGGAACG, 0.808; to GUUCCGUUGGUGUAAUGGUAACCCGUCUCCCUCCUAAGGAGAAGACUGCGGGUUCGAAUCCCGUACGGAUCG, 0.541.

Take GGUCCGUUGGCGUAAUGGUAACGCGUCUCCCUCCUAAGGAGAAGACUGCGGGUUCGAGUCUCGUACGGAGCG: the yeast fitness is 0.795. To GUUCCGUUGGUGUAAUGGUAACGCGUCUUCCUCCCAAGGAGAAGACUGCGGGUUCGAGUCCCGUACGGAACG belongs at most 0.5; to GUUCUGUUGGCGUAAUGGUAACGCGUCCCCCUCCUAAGGAGAAGACUGCGGGUUCGAGUCUCGUACGGAACG, 0.705.
